Drawing on ChEMBL document CHEMBL4152378, “Discovery of a Branched Peptide That Recognizes the Rev Response Element (RRE) RNA and Blocks HIV-1 Replication” (J Med Chem, 2018), this text covers Kd for 13 compounds.

Residues, ends and D or L forms follow the SMILES beside them. *: point of attachment. X1 = N[C@@H](CCCCNC(=O)c1cnccn1)C(=O)N[C@@H](CCCCNC(=O)c1cnccn1)C(=O)N[C@@H](CCCCNC(=O)c1cnccn1)C(=O)*; Pyrazinecarbonyl = O=C(c1cnccn1)*

The experiment can be described thus: Binding affinity to HIV1 rev response element 2B RNA by 2-AP based displacement assay. Also on record: species or system Human immunodeficiency virus 1. The gist of the method:
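2-AP-labeled RRE IIB (0.1 μM) refolded at 95 °C 3 min, snap-cooled; titrated with peptide 0–20 μM in 10 mM potassium phosphate, 100 mM KCl, 1 mM MgCl2, 20 mM NaCl, pH 7.0; excitation 310 nm, emission decrease at 372 nm; Kd from Hill fit; at least duplicate, SD. Competition lines include 10-fold excess unlabeled RNA/DNA competitor.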
In the case of `N=C(N)N[C@H]1CN[C@@H](C(=O)N[C@@H](CCCCNC(=O)c2ccc(B3OC(=O)c4cc(O)ccc4O3)cc2)C(=O)N[C@@H](CCCCNC(=O)c2ccc(B3OC(=O)c4cc(O)ccc4O3)cc2)C(=O)NCCCC[C@H](NC(=O)[C@H](CCCCNC(=O)c2ccc(B3OC(=O)c4cc(O)ccc4O3)cc2)NC(=O)[C@H](CCCCNC(=O)c2ccc(B3OC(=O)c4cc(O)ccc4O3)cc2)NC(=O)[C@H]2C[C@@H](NC(=N)N)CN2)C(=O)N[C@@H](CCCCNC(=O)c2ccc(B3OC(=O)c4cc(O)ccc4O3)cc2)C(=O)N[C@@H](CCCCNC(=O)c2cnccn2)C(=O)N[C@@H](Cc2cccc3ccccc23)C(=O)N[C@@H](Cc2ccc(O)cc2)C(N)=O)C1`, the Kd – broadly, a measure of binding affinity in units of concentration – was greater than 10000 nM.
The result for `NC(=O)[C@H](Cc1ccc(O)cc1)NC(=O)[C@H]1C[C@@H](N)CN1C(=O)CN(CCNC(=O)[C@H](CCCCNC(=O)c1cnccn1)NC(=O)[C@H](CCCCNC(=O)[C@H](Cc1cccc2ccccc12)NC(=O)[C@H](CCCCNC(=O)c1ccc(B(O)O)cc1)NC(=O)[C@H]1C[C@@H](N)CN1)NC(=O)[C@H](Cc1cccc2ccccc12)NC(=O)[C@H](CCCCNC(=O)c1ccc(B(O)O)cc1)NC(=O)[C@H]1C[C@@H](N)CN1)C(=O)Cn1cnc2c(=O)[nH]c(N)nc21` reads 3180 nM.
With `N=C(N)N[C@@H]1C[C@H](C(=O)N2C[C@H](NC(=N)N)C[C@@H]2C(=O)N[C@@H](CCCCNC(=O)c2cnccn2)C(=O)N[C@@H](Cc2ccc(O)cc2)C(N)=O)N(C(=O)[C@H](CCCCNC(=O)[C@H](CCCCNC(=O)c2cnccn2)NC(=O)[C@H]2C[C@@H](N)CN2C(=O)[C@H]2C[C@@H](NC(=N)N)CN2)NC(=O)[C@H](CCCCNC(=O)c2cnccn2)NC(=O)[C@H]2C[C@@H](N)CN2C(=O)[C@H]2C[C@@H](NC(=N)N)CN2)C1`, the Kd worked out at 1300 nM.
Take `N=C(N)N[C@H]1CN[C@@H](C(=O)N2C[C@H](N)C[C@@H]2C(=O)NCCN(CC(=O)NCCCC[C@H](NC(=O)CN(CCNC(=O)[C@H]2C[C@@H](N)CN2C(=O)[C@H]2C[C@@H](NC(=N)N)CN2)C(=O)Cn2cnc3c(=O)[nH]c(N)nc32)C(=O)NCCN(CC(=O)N[C@@H](CCCCNC(=O)c2ccc(B3OC(=O)c4cc(O)ccc4O3)cc2)C(=O)N[C@@H](CCCCNC(=O)c2cnccn2)C(=O)N[C@@H](Cc2ccc(O)cc2)C(N)=O)C(=O)Cn2cnc3c(=O)[nH]c(N)nc32)C(=O)Cn2cnc3c(=O)[nH]c(N)nc32)C1`: the affinity, expressed as Kd, was 1180 nM. This Kd and that of the compound before are within 1.5-fold of each other.
Compound `N=C(N)N[C@@H]1C[C@H](C(=O)N2C[C@H](N)C[C@@H]2C(=O)N[C@@H](Cc2ccc(O)cc2)C(N)=O)N(C(=O)CN(CCNC(=O)[C@H](CCCCNC(=O)[C@H]2C[C@@H](NC(=N)N)CN2C(=O)[C@H]2C[C@@H](N)CN2C(=O)[C@@H](N)CCCCNC(=O)c2cnccn2)NC(=O)[C@H]2C[C@@H](NC(=N)N)CN2C(=O)[C@H]2C[C@@H](N)CN2C(=O)[C@@H](N)CCCCNC(=O)c2cnccn2)C(=O)Cn2cnc3c(=O)[nH]c(N)nc32)C1` registered a Kd of 1110 nM. The Kd values of the last two compounds are within 1.5-fold of each other.
The compound `N=C(N)N[C@@H]1C[C@H](C(=O)N[C@@H](CCCCNC(=O)c2cnccn2)C(=O)N2C[C@H](N)C[C@@H]2C(=O)N[C@@H](Cc2ccc(O)cc2)C(N)=O)N(C(=O)[C@H](CCCCNC(=O)[C@H]2C[C@@H](N)CN2C(=O)[C@H]2C[C@@H](N)CN2C(=O)[C@H]2C[C@@H](NC(=N)N)CN2)NC(=O)[C@H]2C[C@@H](N)CN2C(=O)[C@H]2C[C@@H](N)CN2C(=O)[C@H]2C[C@@H](NC(=N)N)CN2)C1` registered a Kd of 1320 nM. The Kd values of the last two compounds are within 1.5-fold of each other.
`N=C(N)N[C@@H]1C[C@H](C(=O)N[C@@H](Cc2ccc(O)cc2)C(N)=O)N(C(=O)[C@H](Cc2cccc3ccccc23)NC(=O)[C@H](CCCCNC(=O)c2cnccn2)NC(=O)[C@H](CCCCNC(=O)[C@H](Cc2cccc3ccccc23)NC(=O)[C@H](CCCCNC(=O)c2ccc(B3OC(=O)c4cc(O)ccc4O3)cc2)NC(=O)[C@H]2C[C@@H](NC(=N)N)CN2)NC(=O)[C@H](Cc2cccc3ccccc23)NC(=O)[C@H](CCCCNC(=O)c2ccc(B3OC(=O)c4cc(O)ccc4O3)cc2)NC(=O)[C@H]2C[C@@H](NC(=N)N)CN2)C1` gave a Kd of 4960 nM.
Regarding `N=C(N)N[C@H]1CN[C@@H](C(=O)N2C[C@H](N)C[C@@H]2C(=O)N2C[C@H](N)C[C@@H]2C(=O)NCCCC[C@H](NC(=O)[C@H]2C[C@@H](N)CN2C(=O)[C@H]2C[C@@H](N)CN2C(=O)[C@H]2C[C@@H](NC(=N)N)CN2)C(=O)N[C@@H](CCCCNC(=O)c2cnccn2)C(=O)NCCN(CC(=O)N2C[C@H](N)C[C@@H]2C(=O)N[C@@H](Cc2ccc(O)cc2)C(N)=O)C(=O)Cn2cnc3c(=O)[nH]c(N)nc32)C1`, the Kd was 1020 nM.
On to `NC(=O)[C@H](Cc1ccc(O)cc1)NC(=O)[C@H](CCCCNC(=O)c1cnccn1)NC(=O)[C@H](CCCCNC(=O)c1cnccn1)NC(=O)[C@H](CCCCNC(=O)c1cnccn1)NC(=O)[C@H](CCCCNC(=O)[C@H](CCCCNC(=O)c1cnccn1)NC(=O)[C@H](CCCCNC(=O)c1cnccn1)NC(=O)[C@@H](N)CCCCNC(=O)c1cnccn1)NC(=O)[C@H](CCCCNC(=O)c1cnccn1)NC(=O)[C@H](CCCCNC(=O)c1cnccn1)NC(=O)[C@@H](N)CCCCNC(=O)c1cnccn1` (H-K(Pyrazinecarbonyl)K(Pyrazinecarbonyl)K(Pyrazinecarbonyl)K(X1)K(Pyrazinecarbonyl)K(Pyrazinecarbonyl)K(Pyrazinecarbonyl)Y-NH2), for which the equilibrium dissociation constant (Kd) is greater than 10000 nM.
`N=C(N)N[C@@H]1C[C@H](C(=O)N2C[C@H](N)C[C@@H]2C(=O)N[C@@H](Cc2ccc(O)cc2)C(N)=O)N(C(=O)[C@H]2C[C@@H](N)CN2C(=O)[C@H](CCCCNC(=O)[C@H]2C[C@@H](N)CN2C(=O)[C@H]2C[C@@H](NC(=N)N)CN2C(=O)[C@H]2C[C@@H](N)CN2)NC(=O)[C@H]2C[C@@H](N)CN2C(=O)[C@H]2C[C@@H](NC(=N)N)CN2C(=O)[C@H]2C[C@@H](N)CN2)C1` had a Kd of 720 nM. This counts as sub-micromolar.
The result for `N=C(N)N[C@H]1CN[C@@H](C(=O)N2C[C@H](N)C[C@@H]2C(=O)N[C@@H](Cc2cccc3ccccc23)C(=O)NCCCC[C@H](NC(=O)[C@H](Cc2cccc3ccccc23)NC(=O)[C@H]2C[C@@H](N)CN2C(=O)[C@H]2C[C@@H](NC(=N)N)CN2)C(=O)NCCN(CC(=O)NCCN(CC(=O)N[C@@H](Cc2cccc3ccccc23)C(=O)N[C@@H](Cc2ccc(O)cc2)C(N)=O)C(=O)Cn2cnc3c(=O)[nH]c(N)nc32)C(=O)Cn2cnc3c(=O)[nH]c(N)nc32)C1` reads 660 nM; that for `N=C(N)N[C@H]1CN[C@@H](C(=O)N2C[C@H](N)C[C@@H]2C(=O)N2C[C@H](N)C[C@@H]2C(=O)NCCCC[C@H](NC(=O)[C@H]2C[C@@H](N)CN2C(=O)[C@H]2C[C@@H](N)CN2C(=O)[C@H]2C[C@@H](NC(=N)N)CN2)C(=O)N[C@@H](CCCCNC(=O)c2cnccn2)C(=O)N[C@@H](Cc2cccc3ccccc23)C(=O)N2C[C@H](N)C[C@@H]2C(=O)N[C@@H](Cc2ccc(O)cc2)C(N)=O)C1`, 2980 nM; that for `N=C(N)N[C@H]1CN[C@@H](C(=O)N2C[C@H](N)C[C@@H]2C(=O)N2C[C@H](N)C[C@@H]2C(=O)NCCCC[C@H](NC(=O)[C@H]2C[C@@H](N)CN2C(=O)[C@H]2C[C@@H](N)CN2C(=O)[C@H]2C[C@@H](NC(=N)N)CN2)C(=O)NCCN(CC(=O)NCCN(CC(=O)N2C[C@H](N)C[C@@H]2C(=O)N[C@@H](Cc2ccc(O)cc2)C(N)=O)C(=O)Cn2cnc3c(=O)[nH]c(N)nc32)C(=O)Cn2cnc3c(=O)[nH]c(N)nc32)C1`, 1760 nM.
